Legend:
Type in all cases: cell-based, Saccharomyces cerevisiae
end3 cells (RH266-1D) [1] = assay: a-factor sensitivity halo assay; settings: 24 °C
Outline: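 Halo assay. Early log-phase cells were counted, washed with YPUAD and embedded in YPUAD containing 0.8% agar at 47°C. Disks containing α-factor were placed on the agar surface, and the radius of the growth-inhibition zone was read. The radius is logarithmically proportional to strain sensitivity.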

[2] = system: wild-type cells (RH144-3D); assay: 35S-a-factor internalization assay; settings: after a 34 °C preincubation; data not shown
[3] = system: wild-type cells (RH144-3D); assay: LY-CH accumulation in the vacuole; settings: LY 4 mg/ml, fluorescence microscopy, minimum of 46 cells counted
Outline: (§1)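 Cells grown overnight at 24°C, then harvested and split. One half stayed at 24°C. The other was shifted slowly to 35°C by resetting the water bath, and lucifer yellow CH (4 mg/ml) was added once 35°C was reached. Cells were washed extensively in ice-cold 50 mM sodium succinate pH 5 with 10 mM sodium azide, then viewed by Nomarski and fluorescence optics with 20–25 s exposures. Cells with clear vacuolar staining were scored positive. Cells without staining but with a vacuole visible by Nomarski were scored negative.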

end3 cells (RH266-1D) [4] = assay: LY-CH accumulation in the vacuole; settings: LY 4 mg/ml, fluorescence microscopy, minimum of 46 cells counted
Outline: as §1

end4 cells (RH268-1C) = assay: LY-CH accumulation in the vacuole; settings: LY 4 mg/ml, fluorescence microscopy, minimum of 46 cells counted
Outline: as §1

alpha-factor
a-factor needed to form the same size halo, relative to end4 or wild-type cells (end3 cells (RH266-1D) [1]): approximately two times less

C[C@@H]1C[C@@H]([C@H](O)CC2CC(=O)NC(=O)C2)C(=O)[C@@H](C)C1 [cycloheximide]
effect of cycloheximide on a-factor internalization kinetics [2]: identical to cells which receive no cycloheximide

Lucifer yellow-CH [LY]
% of cells showing vacuolar labeling ([3]; 24 °C, 2 h): 92%
% of cells showing vacuolar labeling ([3]; 35 °C, 1 h): 97%
% of cells showing vacuolar labeling (end3 cells (RH266-1D) [4]; 24 °C, 2 h): 4%
% of cells showing vacuolar labeling (end3 cells (RH266-1D) [4]; 35 °C, 1 h): 4%
% of cells showing vacuolar labeling (end4 cells (RH268-1C); 24 °C, 2 h): 10%
% of cells showing vacuolar labeling (end4 cells (RH268-1C); 35 °C, 1 h): 0%

Reference: PMC2119492 (The Journal of Cell Biology, 1993)
